Assay results: ChEMBL document CHEMBL1132470, “Structure-activity relationships of novel 2-substituted quinazoline antibacterial agents” (1999)
In brackets after ≈: the same amount, converted by molar mass.

What was measured:
Assay type in all cases: functional
Escherichia coli [1] = assay: Antibacterial activity against Escherichia coli
Streptococcus pyogenes [2] = assay: Antibacterial activity against Streptococcus pyogenes
Summary of the method: (§1)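 Run as a duplicate broth microdilution in Todd-Hewitt broth. An overnight culture was added to compound in 4% DMSO in water, giving about 10⁵-10⁶ CFU/well, and incubated at 37 °C. Growth was read as A595 at 24 h. MIC is given as a concentration range: complete inhibition at the upper concentration, viable cells at the lower. Ampicillin and tetracycline served as controls.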

Streptococcus pyogenes [3] = assay: Antibacterial activity against Streptococcus pyogenes (#14289); summary of the method: as §1
Escherichia coli [4] = assay: Antibacterial activity against Escherichia coli (#25922)
Summary of the method: (§2)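 Bacteria were grown in nutrient broth at 37 °C. An overnight culture was added to compound in 4% DMSO/water, giving about 10⁵-10⁶ CFU/well, in duplicate. Absorbance at 595 nm was read after 24 h. MIC is reported as a range between the lowest concentration with complete growth inhibition and the next lower concentration with viable cells. Ampicillin and tetracycline were positive controls.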

Enterococcus faecalis = assay: Antibacterial activity against Enterococcus faecalis (#29212); summary of the method: as §1
Klebsiella pneumoniae = assay: Antibacterial activity against Klebsiella pneumoniae (#13883); summary of the method: as §2
Staphylococcus aureus = assay: Antibacterial activity against Staphylococcus aureus (#13709)
Summary of the method: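 Trypticase soy broth culture was grown at 37 °C. The overnight suspension was mixed with compound in 4% DMSO in water, giving a final inoculum of about 10⁵-10⁶ CFU/well, in duplicate. Growth was read as A595 after 24 h. MIC is a concentration range, full inhibition at the higher and viability at the lower. Ampicillin and tetracycline were included as controls.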

Streptococcus pyogenes [5] = assay: Antibacterial activity against Streptococcus pyogenes (#49399)

Row | MIC (Escherichia coli [1]) [µM] | MIC (Streptococcus pyogenes [2]) [µM] | Compound | further results
1 | > 25 | > 25 | CC(C)(C)OC(=O)c1ccc(NC2CCN(C(=O)c3ccc4ccccc4c3)CC2)cc1 | 
2 | > 25 | > 25 | O=C(O)c1ccc(NC2CCN(C(=O)c3ccc4ccccc4c3)CC2)cc1 | 
3 | > 50 | 25 (≈ 11 µg/mL) | COC(=O)c1ccc(NC2CCN(c3nc(N)c4cc(OC)c(OC)cc4n3)CC2)nc1 | 
4 | > 100 | > 100 | Nc1nc(N2CCC(Nc3ccc(C(=O)O)cc3)CC2)nc2ccccc12 | 
5 | > 20 |  | COc1cc2nc(N3CCC(Nc4ccc(C(=O)O)cc4[N+](=O)[O-])CC3)nc(N)c2cc1OC | MIC (Streptococcus pyogenes [3]): > 20 µM
6 | > 25 |  | COC(=O)c1nc(Cl)c(NC2CCN(C(=O)OC(C)(C)C)CC2)nc1N | MIC (Streptococcus pyogenes [3]): > 25 µM
7 | > 20 | > 20 | COc1cc2nc(N3CCC(Nc4ccc(C(=O)O)cc4)CC3)nc(O)c2cc1OC | 
8 | > 25 | > 25 | O=C(O)c1ccc(NC2CCN(c3ncccn3)CC2)cc1 | 
9 | > 50 |  | COC(=O)c1nc(Cl)c(NNc2nc(N)c3cc(OC)c(OC)cc3n2)nc1N | MIC (Streptococcus pyogenes [3]): > 50 µM
10 | 25 (≈ 13.1 µg/mL) |  | COc1cc2nc(N3CCC(Nc4ccc(C(=O)OC(C)(C)C)cc4[N+](=O)[O-])CC3)nc(N)c2cc1OC | MIC (Streptococcus pyogenes [3]): 50 µM (≈ 26.2 µg/mL)
11 | < 100 | < 100 | COc1cc2nc(N3CCC(Nc4ccc(C(=O)OC(C)(C)C)cc4)CC3)nc(OC)c2cc1OC | 
12 | > 25 | > 25 | CC(C)(C)OC(=O)c1ccc(NC2CCN(S(=O)(=O)c3ccc4ccccc4c3)CC2)cc1 | 
13 | > 25 | > 25 | COc1ccc2[nH]c(N3CCC(Nc4ccc(C(=O)O)cc4)CC3)nc2c1 | 
14 | > 100 |  | COc1cc2nc(N3CCC(Nc4nc(N)c(C(=O)O)nc4Cl)CC3)nc(N)c2cc1OC | MIC (Streptococcus pyogenes [3]): > 100 µM
15 | > 25 | > 25 | CC(C)(C)OC(=O)c1ccc(NC2CCNCC2)cc1 | 
16 | > 50 |  | COC(=O)c1nc(Cl)c(NC2CCN(Cc3ccccc3)CC2)nc1N | MIC (Streptococcus pyogenes [3]): > 50 µM
17 | > 25 | > 25 | O=C(O)c1ccc(NC2CCN(Cc3ccccc3)CC2)cc1 | 
18 | > 25 |  | COC(=O)c1nc(Cl)c(NC2CCN(c3nc(N)c4cc(OC)c(OC)cc4n3)CC2)nc1N | MIC (Streptococcus pyogenes [3]): 12 µM (≈ 5.87 µg/mL)
19 | > 20 | > 20 | COc1cc2nc(N3CCC(Nc4ccc(C(=O)O)cc4)CC3)nc(Nc3ccc(C)cc3)c2cc1OC | 

Row | MIC (Escherichia coli [1]) [µM] | MIC (Streptococcus pyogenes [2]) [µM] | Compound | further results
20 | > 25 | > 25 | CC(C)(C)OC(=O)c1ccc(NC2CCN(c3ncccn3)CC2)cc1 | 
21 | > 100 | > 100 | COc1cc2nc(N3CCC(Nc4ccc(C(=O)OC(C)(C)C)cc4)CC3)nc(O)c2cc1OC | 
22 | > 25 | > 25 | CC(C)(C)OC(=O)c1ccc(NC2CCN(Cc3ccccc3)CC2)cc1 | 
23 | > 25 | > 25 | CC(C)(C)OC(=O)c1ccc(NC2CCN(c3ccc4ccccc4c3)CC2)cc1 | 
24 | 5 (≈ 2.19 µg/mL) | 5 (≈ 2.19 µg/mL) | COC(=O)c1ccc(NC2CCN(c3nc(N)c4cc(OC)c(OC)cc4n3)CC2)cc1 | MIC (Escherichia coli [4]): > 100 µM; MIC (Enterococcus faecalis): 20 µM (≈ 8.75 µg/mL); MIC (Klebsiella pneumoniae): > 100 µM; MIC (Staphylococcus aureus): > 100 µM; MIC (Streptococcus pyogenes [5]): 5 µM (≈ 2.19 µg/mL)
25 | > 50 | > 50 | COc1cc2nc(N3CCC(Nc4ccc(C(=O)O)cn4)CC3)nc(N)c2cc1OC | 
26 | < 100 | < 100 | CC(C)(C)OC(=O)c1ccc(NC2CCN(c3nc(N)c4ccccc4n3)CC2)cc1 | 
27 | > 20 | > 20 | COc1cc2nc(N3CCC(Nc4ccc(C(=O)O)cc4)CC3)nc(OC)c2cc1OC | 
28 | > 25 | > 25 | O=C(O)c1ccc(NC2CCN(c3ccc4ccccc4c3)CC2)cc1 | 
29 | > 25 | > 25 | COC(=O)c1ccc(NC2CCN(Cc3ccccc3)CC2)cc1 | 
30 | > 100 | > 100 | COc1ccc2[nH]c(N3CCC(Nc4ccc(C(=O)OC(C)(C)C)cc4)CC3)nc2c1 | 
31 | > 50 |  | COC(=O)c1ncc(NC2CCN(c3nc(N)c4cc(OC)c(OC)cc4n3)CC2)nc1N | MIC (Streptococcus pyogenes [3]): > 50 µM
32 | > 20 | > 20 | COc1cc2cnc(N3CCC(Nc4ccc(C(=O)O)cc4)CC3)nc2cc1OC | 
33 | 6 (≈ 2.88 µg/mL) | 3 (≈ 1.44 µg/mL) | COc1cc2nc(N3CCC(Nc4ccc(C(=O)OC(C)(C)C)cc4)CC3)nc(N)c2cc1OC | MIC (Escherichia coli [4]): > 100 µM; MIC (Enterococcus faecalis): 6 µM (≈ 2.88 µg/mL); MIC (Klebsiella pneumoniae): > 100 µM; MIC (Staphylococcus aureus): > 100 µM; MIC (Streptococcus pyogenes [5]): 6 µM (≈ 2.88 µg/mL)
34 | > 25 | > 25 | COc1cc2nc(N3CCC(Nc4cnc(C(=O)O)c(N)n4)CC3)nc(N)c2cc1OC | 
35 | 10 (≈ 5.7 µg/mL) | 2.5 (≈ 1.42 µg/mL) | COc1cc2nc(N3CCC(Nc4ccc(C(=O)OC(C)(C)C)cc4)CC3)nc(Nc3ccc(C)cc3)c2cc1OC | 
36 | > 25 | > 25 | O=C(O)c1ccc(NC2CCN(S(=O)(=O)c3ccc4ccccc4c3)CC2)cc1 | 
37 | > 20 | > 20 | COc1cc2cnc(N3CCC(Nc4ccc(C(=O)OC(C)(C)C)cc4)CC3)nc2cc1OC | 
38 | 0.4 (≈ 0.169 µg/mL) | > 25 | COc1cc2nc(N3CCC(Nc4ccc(C(=O)O)cc4)CC3)nc(N)c2cc1OC | MIC (Escherichia coli [4]): 60 µM (≈ 25.4 µg/mL); MIC (Enterococcus faecalis): > 100 µM; MIC (Klebsiella pneumoniae): 6 µM (≈ 2.54 µg/mL); MIC (Staphylococcus aureus): 6 µM (≈ 2.54 µg/mL); MIC (Streptococcus pyogenes [5]): > 25 µM

Row | Compound | MIC (Escherichia coli [1]) [µM] | MIC (Streptococcus pyogenes [2]) [µM] | further results
39 | COC(=O)c1nc(Cl)c(NC2CCNCC2)nc1N | > 25 |  | MIC (Streptococcus pyogenes [3]): > 25 µM
